# High-throughput results (PubChem)
# Most compounds without a hit are left out; they make up all but 1.4% or so of the library.
# Tn7 DDE FP: DD(E)-Tn7 binding inhibition, primary FP screen; P02675; FP displacement of FITC-Tn7 peptide from fibrin DD(E); 0% = median of compound wells per plate; hit rate 0.13% among 370,000; inhibition, % at 8.3 µM;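 active means inhibition above the mean of compounds falling within the control limits plus 3 SD of them, cut at about 14% in these data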;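 further: 0% = plate median of compound wells and 100% = 10 µM Aha-Tn7 peptide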
#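 Also added: labelled Tn7 tracer, 0.1 µM; Assay system: human fibrin DD(E) protein; Amount: 2 µM fibrin DD(E); Schedule: 10 min compound pre-incubation, 3 h probe incubation at room temperature; Repeats: one replicate per compound; Read-out basis: percent inhibition; Measured by: fluorescence polarization of the labelled Tn7 tracer.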
# DNA FID counter: fluorescent intercalator displacement, NS3 helicase counter-screen; hit rate 0.17% among 290,000; DNA fluorescent intercalator displacement, fluorescence; AID 1845; inhibition, % at 7.9 µM; in the data active means inhibition above about 37%;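 further: 0% = vehicle and 100% = reference compound; higher means more ethidium bromide displaced from hairpin DNA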
# Tn6 DDE FP: inhibitors of Tn6 peptide binding to human fibrin DD(E). Fibrin DD(E) TRITC-Tn6 fluorescence polarization displacement. inhibition, % at 8.3 µM. hit rate 0.21% among 370,000;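 active means inhibition above a per-campaign cutoff: mean of compounds within control limits plus 3 SD, cut at about 15% in these data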;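 further: 0% = median of all compound wells on the plate and 100% = blocking peptide control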
# PLC-beta3 inh: PLC-beta3 (human) inhibition, primary screen; Q01970; Purified PLC-beta3, fluorogenic substrate, fluorescence; inhibition, % at 12.2 µM; hit rate 0.18% among 370,000;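 further: 0% = median of compound wells on plate and 100% = full blocker control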
# PLC-gamma1 inh: inhibitors of human phospholipase C gamma1; P19174; inhibition, % at 12.2 µM; hit rate 0.84% among 370,000; purified PLC-gamma1, fluorogenic substrate, fluorescence; AID 720700; in the data active means inhibition above about 9.5%
# PLCgamma1 ctr: PLC-gamma1 inhibition, counter-screen for PLC-beta3 hits | shares compounds with PLC-gamma1 inh | purified PLC-gamma1, fluorogenic substrate, fluorescence | inhibition, % at 12.3 µM | hit rate 3.1% among 3,300 | AID 743258; in the data active means inhibition above about 9.5%
# PLCb3 confirm: confirmation of human PLC-beta3 inhibitors; shares compounds with PLC-gamma1 inh; purified PLC-beta3, fluorogenic substrate fluorescence; inhibition, % at 12.3 µM; hit rate 1% among 3,300; AID 743261
# The depositor's hits bear a star; · = not tested or not shown. Unless noted, no stated cut-off is given here; in the data, active means inhibition above about 11%; inactive means the rest.
SMILES,Tn7 DDE FP,DNA FID counter,Tn6 DDE FP,PLC-beta3 inh,PLC-gamma1 inh,PLCgamma1 ctr,PLCb3 confirm
Cc1ccc(C(=O)Oc2coc(CSc3nnc(NC(=O)C4CC4)s3)cc2=O)cc1C,-11,-11,-4,8,11*,1,1
O=C(c1ccccc1F)N1CCC(N2CCCCCC2)CC1,-1,12,-11,-1,1,·,·
COc1c(Cl)cc(Br)c(OC)c1C(=O)NC(=O)Nc1nc(C)cc(C)n1,-3,-5,1,1,11*,-2,-1
COc1cccc(N2CCN(C(=O)CCc3nnc4ccc(N5CCOCC5)nn34)CC2)c1,0,-42,-6,-9,0,·,·
Nc1ccc([N+](=O)[O-])cc1C(=O)NNC(=O)c1ccco1,-1,-2,-5,3,9.7*,7,7
OCc1nc2ccccc2n1CCCCOc1ccccc1,10,·,2,0,0,·,·
Cc1ccc(S(=O)(=O)N2CCCCC2C(=O)N2CCN(Cc3ccccc3)CC2)cc1 (configuration not stated),1,-20,-5,8,12*,-3,-1
N#C/C(=C\c1ccc(OCc2ccc(F)cc2)cc1)C(=O)Nc1cccc(C(=O)O)c1,-3,-4,0,8,10*,-8,-12
O=C(CCC1CCCCC1)Nc1ccccc1O,2,-3,-1,-1,2,·,·
CC(=O)Nc1ccc(C2=NN(Cc3nnc(-c4ccccc4)o3)C(=O)SC2)cc1,-3,-23,-2,9,11*,-3,-3
CN(C(=O)c1ccc2c(c1)C(=O)N(CCC1=CCCCC1)C2=O)C1CCCCC1,-5,-33,-6,0,1,·,·
CC[C@]12c3[nH]c4ccc(Cl)cc4c3CCN1C(=O)[C@@H](CC(=O)NCCCN(C)C)C[C@@H]2C(=O)N1CCN(C(=O)c2ccco2)CC1,-1,·,-3,4,4,·,·
CN1/C(=C/C(=O)C2CCC2)Sc2ccccc21,-11,-3,-7,10,11*,0,2
Cc1ccc(N2CN(S(=O)(=O)c3cccc([N+](=O)[O-])c3)c3nc4ccccc4nc32)cc1,2,8,-5,-11,1,·,·
c1ccc(Nc2cc(Nc3ccccc3)[nH]n2)cc1,-3,-4,-11,5,22*,3,3
S=C(NCc1cccnc1)Nc1ccc(Cl)c(Cl)c1,-7,5,-4,8,1,·,·
CC1Cn2c(Cc3ccccc3)nnc2S1 (configuration not stated),-5,·,7,14*,8,-1,3
O=C1NC(c2ccccc2)=NC1(NS(=O)(=O)c1ccc(Cl)cc1)C(F)(F)F (configuration not stated),8,-5,0,-8,-7,·,·
CC(NCc1ccc(OCc2ccc(Cl)cc2)cc1)C(O)c1ccccc1 (configuration not stated),3,27,5,-4,19*,2,-2
CCC(C)NC(=O)c1ccccc1NC(=O)COc1ccc(OC)cc1 (configuration not stated),0,-13,-4,6,11*,-3,0
COc1ccc(S(=O)(=O)N2CCC(C(=O)NCCCN3CCOCC3)CC2)cc1,-2,3,8,-7,2,·,·
O=C(CN1C(=O)NC2(CCCCCCC2)C1=O)NCc1ccc(Cl)cc1,0,·,2,-4,12*,-5,-3
Cc1ccc(F)cc1NC(=S)NCCc1ccccc1,-4,0,1,3,11*,-2,-1
C=CCN1C(c2ccccc2)=CS/C1=C(/C#N)c1nnc(N2CCOCC2)n1-c1ccccc1,7,-8,7,-1,5,·,·
COc1ccc(-n2ncc(S(=O)(=O)c3ccccc3)c2-c2ccc(Cl)cc2)cc1,-5,-13,0,3,5,·,·
CCOC(=O)C1(CC2CC2)CCN(S(=O)(=O)C[C@]23CC[C@H](CC2=O)C3(C)C)CC1,-12,-39,-3,5,12*,-1,2
O=C(Nc1ccc(Cl)cc1)c1cccc(NC2=NC3CS(=O)(=O)CC3S2)c1 (configuration not stated),-2,-2,4,4,12*,-5,-5
Cc1cc(Cl)ccc1NC(=O)Nc1c(C)n(-c2ccccc2)c(=O)n1C,-3,-2,-12,4,9.6*,-6,-5
